In ChEMBL document CHEMBL1129629, “Orally active, nonpeptide vasopressin V2 receptor antagonists: a novel series of 1-[4-(benzoylamino)benzoyl]-2,3,4,5-tetrahydro-1H-benzazepines and related compounds” (J Med Chem, 1996):

How the values were obtained:
Vasopressin V2 receptor [1] = biological target: T1, Vasopressin V2 receptor (Rattus norvegicus, UniProt Q00788); assay: Displacement of [3H]-AVP from its AVP-V2 receptor binding site in rat kidney
In short: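 Radioligand competition with [3H]AVP on plasma membrane preparations, rat liver for V1a and rat kidney for V2. Assays run in duplicate. Reported intraassay variation is under 3% and interassay variation under 20%.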

Vasopressin V1a receptor [2] = biological target: T2, Vasopressin V1a receptor (Rattus norvegicus, UniProt P30560); assay: Displacement of [3H]AVP from AVP-V1a receptor binding site in rat liver
T2 sequence (P30560 whole entry): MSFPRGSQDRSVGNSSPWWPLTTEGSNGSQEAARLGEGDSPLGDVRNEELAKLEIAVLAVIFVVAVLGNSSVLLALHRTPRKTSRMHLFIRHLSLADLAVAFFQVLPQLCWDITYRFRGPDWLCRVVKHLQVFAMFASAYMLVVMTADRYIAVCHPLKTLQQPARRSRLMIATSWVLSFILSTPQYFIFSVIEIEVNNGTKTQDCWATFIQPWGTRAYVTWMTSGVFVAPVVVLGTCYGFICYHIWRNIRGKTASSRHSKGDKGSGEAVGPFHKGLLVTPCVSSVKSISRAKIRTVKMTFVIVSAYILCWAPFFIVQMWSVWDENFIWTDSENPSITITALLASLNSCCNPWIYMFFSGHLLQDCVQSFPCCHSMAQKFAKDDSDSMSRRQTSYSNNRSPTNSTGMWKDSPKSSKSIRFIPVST
In short: (§1)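 Radioligand competition with [3H]AVP on plasma membrane preparations, rat liver for V1a and rat kidney for V2. […] Assays run in duplicate. Reported intraassay variation is under 3% and interassay variation under 20%.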

Rattus norvegicus [3] = assay: Dose(mg/kg) required for a 3-fold increase in the 2-h urine volume over the control rats.; format: functional
In short: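 Hydrated conscious rats, compound given orally at three or four doses. Spontaneously voided urine collected every 2 h over 8 h. ED3 (mg/kg) read from the dose–response curve as the dose giving a 3-fold rise in 2-h urine volume over control rats. ">" means no 3-fold rise at the highest dose tested.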

Vasopressin V1a receptor [4] = biological target: T2, Vasopressin V1a receptor; assay: Compound was tested for its ability to displace [3H]AVP from its specific binding sites in Rat liver (AVP-V1a receptor).; in short: as §1
Vasopressin V2 receptor [5] = biological target: T1, Vasopressin V2 receptor; assay: Compound was tested for its ability to displace [3H]AVP from its specific binding sites in rat Kidney (AVP-V2 receptor).; in short: as §1
Rattus norvegicus [6] = assay: UV values mean 2-h urine volume (mL) when the compound was administered orally at a dose of 10 mg/kg; format: functional; conditions: route oral
In short: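 Conscious rats dosed orally at 10 mg/kg, with urine voided spontaneously. The value is urine volume (mL) collected over the first 2 h, given as mean ± SEM of 4 rats and set against control rats (n = 4).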

T1 sequence (Q00788 whole entry): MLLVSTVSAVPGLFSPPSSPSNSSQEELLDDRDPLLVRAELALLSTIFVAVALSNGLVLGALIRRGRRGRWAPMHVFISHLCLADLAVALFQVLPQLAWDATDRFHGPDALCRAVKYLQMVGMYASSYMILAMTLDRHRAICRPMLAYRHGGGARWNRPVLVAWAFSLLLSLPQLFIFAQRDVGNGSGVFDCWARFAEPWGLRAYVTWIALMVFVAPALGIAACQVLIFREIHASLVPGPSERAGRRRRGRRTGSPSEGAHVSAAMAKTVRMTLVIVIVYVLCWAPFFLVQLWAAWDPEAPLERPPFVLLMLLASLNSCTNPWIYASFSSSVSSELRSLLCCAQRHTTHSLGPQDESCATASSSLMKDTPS

Compound | IC50 (Vasopressin V2 receptor [1]) | IC50 (Vasopressin V1a receptor [2]) | ED3 (Rattus norvegicus [3]) | IC50 (Vasopressin V1a receptor [4]) | IC50 (Vasopressin V2 receptor [5]) | Activity (Rattus norvegicus [6])
CCCC(=O)Nc1ccc(C(=O)N2CCCc3ccccc32)cc1 | 7.1 µM | 4.3 µM | – | – | – | –
Cc1ccc(C(=O)Nc2ccc(C(=O)N3CCCC(N(C)C)c4ccccc43)cc2)cc1 (stereo not given) | 0.044 µM | 26 µM | – | – | – | –
Cc1ccccc1C(=O)Nc1ccc(C(=O)N2CCOc3ccccc32)cc1 | 4.1 µM | 7.7 µM | – | – | – | –
Cc1ccc(C(=O)Nc2ccc(C(=O)N3CCCc4ccccc43)cc2)c(C)c1 | 0.21 µM | 3.3 µM | – | – | – | –
Cc1ccc(C(=O)Nc2ccc(C(=O)N3CCCc4ccccc43)cc2)cc1C | 1.2 µM | > 100 µM | – | – | – | –
CC(=O)O/N=C1\CCCN(C(=O)c2ccc(NC(=O)c3ccccc3C)cc2)c2ccccc21 | – | – | > 30 mg/kg | 2.3 µM | 0.058 µM | –
Cc1cccc(C(=O)Nc2ccc(C(=O)N3CCCc4ccccc43)cc2)c1 | 0.68 µM | 3.1 µM | – | – | – | –
O=C(c1ccc(NS(=O)(=O)c2ccccc2)cc1)N1CCCCc2ccccc21 | 1.6 µM | 2.5 µM | – | – | – | –
CN(C)C1CCCN(C(=O)c2ccc(NC(=O)c3ccccc3Cl)cc2)c2ccccc21 (stereo not given) | 0.027 µM | 3 µM | 4.2 mg/kg | – | – | 7 mL
Cc1ccccc1C(=O)Nc1ccc(C(=O)N2CCCC(O)c3ccccc32)cc1 (stereo not given) | 0.029 µM | 0.14 µM | – | – | – | 3.6 mL
O=C(Nc1ccc(C(=O)N2CCCCc3ccccc32)cc1)c1ccccc1Cl | 0.029 µM | 0.045 µM | – | – | – | –
COc1cccc(C(=O)Nc2ccc(C(=O)N3CCCc4ccccc43)cc2)c1 | – | 2.8 µM | – | – | – | –
O=C(Nc1cccc(C(=O)N2CCCc3ccccc32)c1)c1ccccc1 | 40 µM | > 100 µM | – | – | – | –
CCCNC1CCCN(C(=O)c2ccc(NC(=O)c3ccccc3C)cc2)c2ccccc21 (stereo not given) | 0.05 µM | 0.89 µM | 6.6 mg/kg | – | – | 5.6 mL
O=C(Nc1ccc(C(=O)N2CCCc3ccccc32)cc1)c1ccccc1Cl | 0.42 µM | 1.6 µM | – | – | – | –
O=C(Nc1ccc(C(=O)N2CCCCc3ccccc32)cc1)Oc1ccccc1 | – | – | – | 7.8 µM | 0.79 µM | –
Cc1ccccc1C(=O)N(C)c1ccc(C(=O)N2CCCC(N(C)C)c3ccccc32)cc1 (stereo not given) | 1 µM | 19 µM | – | – | – | –
Cc1ccccc1C(=O)Nc1ccc(C(=O)N2CCN(C)c3ccccc32)cc1 | 0.4 µM | 5.1 µM | – | – | – | –
CCCN(C)C1CCCN(C(=O)c2ccc(NC(=O)c3ccccc3C)cc2)c2ccccc21 (stereo not given) | 0.022 µM | 1.2 µM | 4.9 mg/kg | – | – | 8.3 mL
CN(C)C1CCCN(C(=O)c2ccc(NC(=O)c3ccccc3N)cc2)c2ccccc21 (stereo not given) | 0.19 µM | 1.9 µM | – | – | – | –
O=C(Nc1ccc(C(=O)N2CCCc3ccccc32)cc1)c1ccco1 | 6.4 µM | 4 µM | – | – | – | –

Compound | IC50 (Vasopressin V2 receptor [1]) | IC50 (Vasopressin V1a receptor [2]) | ED3 (Rattus norvegicus [3]) | IC50 (Vasopressin V1a receptor [4]) | IC50 (Vasopressin V2 receptor [5]) | Activity (Rattus norvegicus [6])
CCNC1CCCN(C(=O)c2ccc(NC(=O)c3ccccc3C)cc2)c2ccccc21 (stereo not given) | 0.029 µM | 1.6 µM | 8 mg/kg | – | – | 5.4 mL
O=C(Nc1ccc(C(=O)N2CCCc3ccccc32)cc1)c1cccnc1 | 7.6 µM | 11 µM | – | – | – | –
O=C(Nc1ccc(C(=O)N2CCCc3ccccc32)cc1)c1ccc(Cl)cc1Cl | 0.25 µM | > 100 µM | – | – | – | –
O=C(Nc1ccccc1C(=O)N1CCCc2ccccc21)c1ccccc1 | 22 µM | 88 µM | – | – | – | –
CN(C)C1CCCN(C(=O)c2ccc(NC(=O)c3cc(Cl)cc(Cl)c3)cc2)c2ccccc21 (stereo not given) | 0.02 µM | 2.6 µM | – | – | – | –
COc1ccccc1C(=O)Nc1ccc(C(=O)N2CCCc3ccccc32)cc1 | 2.1 µM | 1.91 µM | – | – | – | –
COc1ccc(C(=O)Nc2ccc(C(=O)N3CCCc4ccccc43)cc2)cc1 | 1.8 µM | 2.2 µM | – | – | – | –
O=C(Nc1ccc(C(=O)N2CCCc3ccccc32)cc1)c1ccc(Cl)cc1 | 1.9 µM | 5.1 µM | – | – | – | –
CC(=O)NC1CCCN(C(=O)c2ccc(NC(=O)c3ccccc3C)cc2)c2ccccc21 (stereo not given) | 0.15 µM | 3.2 µM | >30 mg/kg | – | – | –
CN(C)C1CCCN(C(=O)c2ccc(NC(=O)c3ccc(Cl)cc3Cl)cc2)c2ccccc21 (stereo not given) | 0.013 µM | 1.3 µM | – | – | – | –
O=C(Nc1ccc(C(=O)N2CCCc3ccccc32)cc1)c1cc(Cl)cc(Cl)c1 | 0.082 µM | 9.4 µM | – | – | – | –
O=C(Nc1ccc(C(=O)N2CCCC(N3CCCCC3)c3ccccc32)cc1)c1ccccc1Cl (stereo not given) | 0.14 µM | 2.8 µM | – | – | – | –
O=C(Cc1ccccc1)Nc1ccc(C(=O)N2CCCc3ccccc32)cc1 | 1 µM | 3.2 µM | – | – | – | –
CCCCOc1ccc(C(=O)Nc2ccc(C(=O)N3CCCc4ccccc43)cc2)cc1 | > 100 µM | > 100 µM | – | – | – | –
CNC(=O)NC1CCCN(C(=O)c2ccc(NC(=O)c3ccccc3C)cc2)c2ccccc21 (stereo not given) | 0.096 µM | 2.8 µM | – | – | – | –
O=C(Nc1ccc(C(=O)N2CCCc3ccccc32)cc1)c1cccc(Cl)c1 | – | 6.4 µM | – | – | – | –
Cc1ccccc1C(=O)Nc1ccc(C(=O)N2CCCC(N(C)CC#N)c3ccccc32)cc1 (stereo not given) | 0.025 µM | 3.2 µM | >30 mg/kg | – | – | –
Cc1ccccc1C(=O)Nc1ccc(C(=O)N2CCCC(N(C)CC(N)=O)c3ccccc32)cc1 (stereo not given) | – | – | 6.4 mg/kg | – | – | 6.2 mL
CNC1CCCN(C(=O)c2ccc(NC(=O)c3ccccc3C)cc2)c2ccccc21 (stereo not given) | 0.024 µM | 0.72 µM | 4.6 mg/kg | – | – | 8.3 mL
CC(C)C(=O)Nc1ccc(C(=O)N2CCCc3ccccc32)cc1 | 8.1 µM | 2.4 µM | – | – | – | –
CC(=O)Nc1ccccc1C(=O)Nc1ccc(C(=O)N2CCCC(N(C)C)c3ccccc32)cc1 (stereo not given) | 0.64 µM | 16 µM | – | – | – | –

Compound | IC50 (Vasopressin V2 receptor [1]) | IC50 (Vasopressin V1a receptor [2]) | ED3 (Rattus norvegicus [3]) | IC50 (Vasopressin V1a receptor [4]) | IC50 (Vasopressin V2 receptor [5]) | Activity (Rattus norvegicus [6])
Cc1cccc(C(=O)Nc2ccc(C(=O)N3CCCC(N(C)C)c4ccccc43)cc2)c1 (stereo not given) | 0.014 µM | 2.4 µM | >30 mg/kg | – | – | –
Cc1ccccc1C(=O)Nc1ccc(C(=O)N2CCCc3ccccc32)cc1 | – | 1.4 µM | – | – | – | –
CCOC(=O)CN(C)C1CCCN(C(=O)c2ccc(NC(=O)c3ccccc3C)cc2)c2ccccc21 (stereo not given) | 0.029 µM | 0.98 µM | >30 mg/kg | – | – | –
O=C(Nc1ccc(C(=O)N2CCCc3ccccc32)cc1)c1cccc([N+](=O)[O-])c1 | 0.76 µM | 16 µM | – | – | – | –
O=C(Nc1ccc(C(=O)N2CCCc3ccccc32)cc1)c1ccc([N+](=O)[O-])cc1 | 6.5 µM | > 100 µM | – | – | – | –
CC(=O)Nc1ccc(C(=O)N2CCCc3ccccc32)cc1 | > 100 µM | 74 µM | – | – | – | –
Cc1ccccc1C(=O)Nc1ccc(C(=O)N2CCCOc3ccccc32)cc1 | 0.11 µM | 1.2 µM | – | – | – | –
Cc1ccc(C(=O)Nc2ccc(C(=O)N3CCCc4ccccc43)cc2)cc1 | 1.4 µM | 10 µM | – | – | – | –
O=C(Nc1ccccc1)Nc1ccc(C(=O)N2CCCCc3ccccc32)cc1 | 0.18 µM | 0.76 µM | – | – | – | –
O=C(CCc1ccccc1)Nc1ccc(C(=O)N2CCCc3ccccc32)cc1 | 6.1 µM | 2.3 µM | – | – | – | –
O=C(Nc1ccc(C(=O)N2CCCc3ccccc32)cc1)c1ccccc1[N+](=O)[O-] | 0.53 µM | 2.7 µM | – | – | – | –
Cc1ccccc1C(=O)Nc1ccc(C(=O)N2CCOCc3ccccc32)cc1 | 0.3 µM | 0.63 µM | – | – | – | –
O=C(Nc1ccc(C(=O)N2CCCc3ccccc32)cc1)c1ccccc1 | – | 1.6 µM | – | – | – | –
CCOc1ccc(C(=O)Nc2ccc(C(=O)N3CCCc4ccccc43)cc2)cc1 | > 100 µM | 14 µM | – | – | – | –
CN(C)C1CCCN(C(=O)c2ccc(NC(=O)c3ccccc3[N+](=O)[O-])cc2)c2ccccc21 (stereo not given) | 0.071 µM | 2.6 µM | – | – | – | –
Cc1ccccc1C(=O)Nc1ccc(C(=O)N2CCN(C)Cc3ccccc32)cc1 | 0.17 µM | 1.8 µM | – | – | – | –
O=C(Nc1ccc(C(=O)N2CCCc3ccccc32)cc1)c1ccsc1 | 1.7 µM | 1.7 µM | – | – | – | –
COc1ccccc1C(=O)Nc1ccc(C(=O)N2CCCC(N(C)C)c3ccccc32)cc1 (stereo not given) | 0.077 µM | 1 µM | – | – | – | –
CN(C)C1CCCN(C(=O)c2ccc(NC(=O)c3ccccc3)cc2)c2ccccc21 (stereo not given) | 0.027 µM | 3 µM | >30 mg/kg | – | – | –
Cc1ccccc1C(=O)Nc1ccc(C(=O)N2CCCC(N)c3ccccc32)cc1 (stereo not given) | 0.032 µM | 0.39 µM | – | – | – | –
Cc1ccccc1C(=O)Nc1ccc(C(=O)N2CCCC(N(C)C)c3ccccc32)cc1 (stereo not given) [MOZAVAPTAN] | – | 1.4 µM | 3.8 mg/kg | – | – | 12.3 mL
